High-throughput results (PubChem)
Most compounds without a hit are left out; they make up all but 1.9% or so of the library.
APJ antagonist – blocks the human apelin receptor APJ. CHO-K1 APJ beta-arrestin complementation, luminescence. 330,000 tested, 0.32% active. inhibition, % at 20 µM. AID 2521. P35414;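 active means inhibition above about 40% at 20 µM, limit read from the data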;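 further: cells challenged with 10 nM apelin-13 agonist together with compound; plate controls were apelin-13 plus DMSO wells for no effect and DMSO wells lacking apelin-13 for full effect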
APJ agonist – APJ receptor agonism. CHO-K1 APJ PathHunter beta-arrestin, luminescence; 0% DMSO wells, 100% apelin. activation, % at 20 µM. 330,000 tested, 0.11% active. AID 2520;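 active means activation more than six SD over the plate average, tested at 20 µM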;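 further: 0% = DMSO alone and 100% = apelin-13 at 10 nM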
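Test system – PathHunter CHO-K1 APJ (AGTRL-1) beta-arrestin reporter cells · Input – 1000 cells/well · Compound – single test compound dose, 20 µM final, 1% DMSO · Times – compound stimulation 90 min at 25 °C, detection 60 min · Technique – beta-gal luminescence · Read-out basis – APJ–arrestin association signal · Control set – negative DMSO alone, positive Apelin-13 at 10 nM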
H9c2 TAG inh – inhibitors of triacylglycerol accumulation. H9c2 cells, Nile Red lipid (TAG) fluorescence; cells loaded with 200 µM oleic acid. inhibition, % at 12.5 µM. AID 651582. 230,000 tested, 0.66% active;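 active means pattern-corrected inhibition of lipid staining of at least 50% with the nuclear-stain viability signal not falling by more than 50%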;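 further: 0% = DMSO wells and 100% = triacsin C control wells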
CXCR6 block – inhibitors of human CXCR6 receptor. inhibition, % at 20 µM. CHO-K1 PathHunter CXCR6 beta-arrestin, luminescence. 360,000 tested, 0.36% active. O00574; in the data active means inhibition above about 34%, passing the limit was not always enough;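 further: antagonist mode with CXCL16 agonist at 10 nM final; 0% = 10 nM CXCL16 with DMSO and 100% = unstimulated wells without agonist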
CCR6 antag – antagonists of human CCR6 receptor; CHO-K1 CCR6 PathHunter beta-arrestin, luminescence, CCL20-stimulated; AID 493098; inhibition, % at 20 µM; P51684; 340,000 tested, 0.49% active;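 active means compounds whose inhibition of the agonist-driven luminescence signal at 20 µM reaches about 50%, limit read from the data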;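 further: cells stimulated with CCL20 at 14 nM final; plate controls were DMSO with CCL20 for no effect and DMSO without agonist for full effect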
Target sequence (P51684 whole entry, looked up): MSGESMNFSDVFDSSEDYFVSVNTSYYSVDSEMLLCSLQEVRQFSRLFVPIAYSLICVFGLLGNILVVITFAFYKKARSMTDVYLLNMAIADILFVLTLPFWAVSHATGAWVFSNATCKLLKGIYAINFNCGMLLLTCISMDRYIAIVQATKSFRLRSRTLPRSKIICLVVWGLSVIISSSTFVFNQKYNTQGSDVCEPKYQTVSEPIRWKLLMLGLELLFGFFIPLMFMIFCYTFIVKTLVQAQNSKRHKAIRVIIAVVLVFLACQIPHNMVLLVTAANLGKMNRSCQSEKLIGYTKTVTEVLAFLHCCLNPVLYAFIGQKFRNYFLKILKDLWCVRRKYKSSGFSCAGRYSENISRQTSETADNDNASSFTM
EBI2 block – EBI2 (human) antagonism; P32249; inhibition, % at 5 µM; EBI2 beta-arrestin recruitment, luminescence, 7a,25-OHC stimulated; AID 651636; 360,000 tested, 0.81% active; in the data active means inhibition above about 38%;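 further: enzyme fragment complementation signal reports receptor beta-arrestin coupling in cells; 0% = agonist plus DMSO wells and 100% = wells without agonist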
H9c2 TAG conf – confirmation of triacylglycerol accumulation inhibitors. shares compounds with H9c2 TAG inh. H9c2 lipid accumulation, Nile Red fluorescence; cells loaded with 200 µM oleic acid. inhibition, % at 12.5 µM. 990 tested, 71% active;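 active means mean inhibition across replicates of 40% or more; inactive means mean inhibition below 40%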;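 further: plate controls were DMSO only wells for no effect and Triacsin C treated wells for full effect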
An asterisk follows results filed as active; ! = a repeat was not active.

What do the screens show for `CC1(C(=O)NCc2ccccc2)Cc2c(-c3cccc(C(N)=O)c3)ccnc2O1` (centres undefined)?
H9c2 TAG inh: 54.7*; CXCR6 block: -3.3; EBI2 block: 3.2; H9c2 TAG conf: 60.4*

Results for Cc1onc(-c2ccccc2)c1C(=O)Nc1cc(C(F)(F)F)ccc1N1CCOCC1 ?
APJ antagonist: -4.1; APJ agonist: -2.7; H9c2 TAG inh: 52.4*; CXCR6 block: -2.7; CCR6 antag: 13.3; EBI2 block: -0.2; H9c2 TAG conf: 61.8*

Results for CC(=O)O[C@H]1C[C@@]2(C)[C@@H](C[C@@H](O)[C@H]3[C@@]4(C)CC[C@@H](O)[C@@H](C)[C@@H]4CC[C@@]32C)/C1=C(\CCC=C(C)C)C(=O)O ?
APJ antagonist: 1.1; APJ agonist: -2.4; H9c2 TAG inh: 60.6*!; CXCR6 block: -3.5; CCR6 antag: -1.3; EBI2 block: -0.1; H9c2 TAG conf: 55.6*

Results for O=C1NC(c2ccccc2)=C(c2ccccc2)C1=O ?
CXCR6 block: 1.9; CCR6 antag: 4.6; EBI2 block: -9.3

How did C=C(C)[C@@H]1CC[C@]2(C(=O)O)CC[C@]3(C)[C@H](CC[C@@H]4[C@@]5(C)CC[C@H](O)C(C)(C)[C@@H]5CC[C@]43C)[C@@H]12 do in these assays?
APJ antagonist: 4.4; APJ agonist: 2.6; H9c2 TAG inh: 45.9; CXCR6 block: 1.2; CCR6 antag: -11.0; EBI2 block: -3.1

What do the screens show for `CC(C)(C)c1csc(NC(=O)c2cccs2)n1`?
APJ antagonist: 12.5; APJ agonist: 2.8; H9c2 TAG inh: 72.8*; CXCR6 block: 3.8; CCR6 antag: -3.3; EBI2 block: -12.2; H9c2 TAG conf: 34.2

What do the screens show for `CCCCCCN(C(=O)CCCCCN1C(=O)NC(c2ccc([N+](=O)[O-])cc2)C(C(=O)OCc2ccccc2)=C1C)C(C(=O)NCCCC)C1CCCCC1` (centres undefined)?
H9c2 TAG inh: 65.9*; CXCR6 block: 13.8; CCR6 antag: 24.3; EBI2 block: 14.7; H9c2 TAG conf: 55.9*

How did O=C1c2ccccc2C(=O)c2c1ccc(C(=O)N1CCCCC1)c2NCCO do in these assays?
APJ antagonist: -13.4; APJ agonist: -0.8; H9c2 TAG inh: 82.7*; CXCR6 block: 10.2; CCR6 antag: 43.1; EBI2 block: 28.7; H9c2 TAG conf: 83.4*

Results for COC(=O)Nc1ccc2c(c1)N(C(=O)CCN(C)C)c1ccccc1CC2 ?
APJ antagonist: -3.5; APJ agonist: 0.2; H9c2 TAG inh: 0.2; CXCR6 block: -4.7; CCR6 antag: 4.0; EBI2 block: -7.2

Results for CC1(C(=O)NCc2ccco2)Cc2c(-c3cccc(C(F)(F)F)c3)ccnc2O1 (centres undefined) ?
H9c2 TAG inh: 54.3*; CXCR6 block: -1.2; EBI2 block: -8.3; H9c2 TAG conf: 46.0*

Results for COc1ccc(-c2oc(=O)c3cc(OC)c(OC)cc3c2/C=C/c2ccc([N+](=O)[O-])cc2)cc1 ?
APJ antagonist: -6.3; APJ agonist: -2.1; H9c2 TAG inh: 54.0*; CXCR6 block: 0.3; CCR6 antag: -6.5; EBI2 block: 5.2; H9c2 TAG conf: 30.7

How did CCOc1ccc(CCNC(=O)c2cc3sccc3n2CC)cc1OCC do in these assays?
APJ antagonist: -10.8; APJ agonist: -10.0; H9c2 TAG inh: 79.1*; CXCR6 block: 0.9; CCR6 antag: 1.2; EBI2 block: 6.8; H9c2 TAG conf: 39.8

Results for COc1ccc(Nc2cccc3ccccc23)cc1 ?
APJ antagonist: -90.9; APJ agonist: 14.6; H9c2 TAG inh: 64.9*; CXCR6 block: -6.0; CCR6 antag: 8.4; EBI2 block: 0.6; H9c2 TAG conf: 12.5

How did COc1ccc(NC(=O)Cn2c(=O)n(-c3ccc(CC(=O)NCc4ccco4)cc3)c(=O)c3ccccc32)cc1 do in these assays?
APJ antagonist: -5.7; APJ agonist: -2.5; H9c2 TAG inh: 65.3*; CXCR6 block: 9.8; CCR6 antag: 11.0; EBI2 block: -1.1; H9c2 TAG conf: 53.8*

What do the screens show for `COc1ccc(NC(=O)COc2nc3ccccc3nc2N2CCOCC2)c(OC)c1`?
APJ antagonist: 10.8; APJ agonist: -3.1; H9c2 TAG inh: 1.8; CXCR6 block: -2.5; CCR6 antag: 9.8; EBI2 block: -1.0

Results for C/C(=N\NC(N)=S)c1ccc2c(c1)OCCO2 ?
APJ antagonist: -31.8; APJ agonist: 3.2; H9c2 TAG inh: -6.9; CXCR6 block: -2.5; CCR6 antag: 3.9; EBI2 block: 2.9

What do the screens show for `CCC(C)(C)NC(=O)C(c1ccc(OC)cc1)N(Cc1cccs1)C(=O)CCC(=O)Nc1cc(C)on1` (centres undefined)?
APJ antagonist: 7.0; APJ agonist: -0.3; H9c2 TAG inh: 71.6*; CXCR6 block: 3.6; CCR6 antag: 10.6; EBI2 block: -7.1; H9c2 TAG conf: 67.9*

Results for O=C(NCCC1=CCCCC1)C1CCN(C(=O)Nc2ccccc2)CC1 ?
APJ antagonist: 8.7; APJ agonist: -3.9; H9c2 TAG inh: 50.8*; CXCR6 block: 3.4; CCR6 antag: 4.9; EBI2 block: 17.2; H9c2 TAG conf: 32.6

How did CCN(CC)c1c(C)nc2ccc(C(=O)NCc3ccc4c(c3)OCO4)cn12 do in these assays?
H9c2 TAG inh: -11.8; CXCR6 block: 4.3; EBI2 block: -5.5

Results for CCc1nnc(NC(=O)CCC(=O)N2CCC(Cc3ccccc3)CC2)s1 ?
APJ antagonist: 9.4; APJ agonist: -2.5; CXCR6 block: 1.9; CCR6 antag: -5.3; EBI2 block: 12.7

How did CCN(C[C@H]1N[C@@](CC)(C(=O)OC)[C@H]2C(=O)N(Cc3ccccc3)C(=O)[C@@H]12)S(=O)(=O)c1ccc(C(C)(C)C)cc1 do in these assays?
APJ antagonist: 12.6; APJ agonist: -3.2; H9c2 TAG inh: 65.3*; CXCR6 block: -0.2; CCR6 antag: 5.2; EBI2 block: 5.1; H9c2 TAG conf: 59.8*

How did CCC(C)(C)NC(=O)C(c1ccccc1Cl)N(C(=O)CCC(=O)Nc1cc(C)on1)c1ccc(NC(C)=O)cc1 (centres undefined) do in these assays?
APJ antagonist: -1.9; APJ agonist: -1.8; CXCR6 block: -4.3; CCR6 antag: 7.4; EBI2 block: 0.9

How did CN(C)CCN(C(=O)c1cc(Cl)sc1Cl)c1nc2ccc(F)cc2s1 do in these assays?
APJ antagonist: 8.9; APJ agonist: -4.6; CXCR6 block: -10.3; CCR6 antag: 7.0; EBI2 block: -1.4

What do the screens show for `Cc1ccc(Cl)c(NC(=O)COC(=O)c2nn(-c3ccccc3)cc2O)c1Cl`?
APJ antagonist: -15.6; APJ agonist: 1.0; H9c2 TAG inh: 7.8; CXCR6 block: 0.5; CCR6 antag: 4.3; EBI2 block: 4.6

Results for Cc1[nH]n(C(N)=S)c(=O)c1N=Nc1cccc(C(F)(F)F)c1 ?
APJ antagonist: 17.7; APJ agonist: -6.6; CXCR6 block: 10.2; CCR6 antag: 20.8; EBI2 block: 9.3
